# Laboratory results: ChEMBL document CHEMBL3045564, “Synthesis of photosynthesis-inhibiting nostoclide analogues” (J Agric Food Chem, 2008)
# Active and inactive are the calls of the source. No cut-off for these calls is given here.
# Experiments:
# Spinacia oleracea [1] = test: Inhibition of photosynthesis in isolated Spinacia oleracea (spinach) chloroplasts assessed as reduction in light-driven ferricyanide reduction at 5 uM; format: functional
# Procedure, shortened: (§1)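 Thylakoid membranes from market spinach leaves, homogenized in ice-cold Tricine-NaOH pH 8.0 with NaCl, MgCl2 and 0.4 M sucrose. Osmotically swollen, kept on ice in the dark. Portions with 20 μg chlorophyll incubated at 24 °C with 1 mM K3Fe(CN)6. Run under saturating light (800 μmol m⁻² s⁻¹), A420 read every 30 s for 10 min. Triplicate; percent inhibition versus untreated controls.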
# Spinacia oleracea [2] = test: Inhibition of photosynthesis in isolated Spinacia oleracea (spinach) chloroplasts assessed as reduction in light-driven ferricyanide reduction at 10 uM; format: functional; procedure, shortened: as §1
Structure (SMILES),inhibition (Spinacia oleracea [1]),inhibition (Spinacia oleracea [2])
O=C1O/C(=C\c2ccccc2Br)C=C1Cc1ccccc1,inactive,21.8%
Cc1ccc(/C=C2/C=C(Cc3ccccc3)C(=O)O2)cc1,inactive,8%
O=C1O/C(=C\c2cccc(Br)c2)C=C1Cc1ccccc1,13.8%,22.6%
O=C1O/C(=C\c2ccccc2F)C=C1Cc1ccccc1,24.5%,49.5%
O=C1O/C(=C\c2ccc(Br)cc2)C=C1Cc1ccccc1,inactive,inactive
COc1ccc(OC)c(/C=C2/C=C(Cc3ccccc3)C(=O)O2)c1,30.3%,43.5%
N#Cc1cccc(/C=C2/C=C(Cc3ccccc3)C(=O)O2)c1,inactive,inactive
O=C1O/C(=C\c2ccc(Cl)cc2)C=C1Cc1ccccc1,inactive,5.8%
CCc1ccc(/C=C2/C=C(Cc3ccccc3)C(=O)O2)cc1,40.6%,50.7%
CN(C)C(=O)Nc1ccc(Cl)c(Cl)c1,93.2%,95.1%
O=C1O/C(=C\c2cccc(C(F)(F)F)c2)C=C1Cc1ccccc1,27.3%,49.9%
O=C1O/C(=C\c2cccc(Cl)c2)C=C1Cc1ccccc1,5.8%,20.3%
Cc1ccccc1/C=C1/C=C(Cc2ccccc2)C(=O)O1,16.7%,26%
O=C1O/C(=C\c2ccc(C(F)(F)F)cc2)C=C1Cc1ccccc1,34%,55.5%
O=C1O/C(=C\c2ccccc2)C=C1Cc1ccccc1,12.7%,29.2%
O=C1O/C(=C\c2ccc(-c3ccccc3)cc2)C=C1Cc1ccccc1,inactive,inactive
CN(C)c1cccc(/C=C2/C=C(Cc3ccccc3)C(=O)O2)c1,10.9%,38.6%

Structure (SMILES),inhibition (Spinacia oleracea [1]),inhibition (Spinacia oleracea [2])
O=C1O/C(=C\c2cccc([N+](=O)[O-])c2)C=C1Cc1ccccc1,30%,39.5%
COc1cc(OC)c(/C=C2\C=C(Cc3ccccc3)C(=O)O2)c(OC)c1,25.2%,43.6%
Cc1cccc(/C=C2/C=C(Cc3ccccc3)C(=O)O2)c1,8%,16.7%
COc1ccc(/C=C2/C=C(Cc3ccccc3)C(=O)O2)cc1O,inactive,inactive
O=C1O/C(=C\c2ccc(O)cc2)C=C1Cc1ccccc1,inactive,6.5%
O=C1O/C(=C\c2ccccc2Cl)C=C1Cc1ccccc1,19.4%,30.8%
N#Cc1ccc(/C=C2/C=C(Cc3ccccc3)C(=O)O2)cc1,inactive,inactive
O=C1O/C(=C\c2ccccc2C(F)(F)F)C=C1Cc1ccccc1,23.3%,44.9%
CN(C)c1ccc(/C=C2/C=C(Cc3ccccc3)C(=O)O2)c(Cl)c1,13.8%,25.4%
COc1ccc(/C=C2/C=C(Cc3ccccc3)C(=O)O2)cc1,8.5%,15%
O=C1O/C(=C\c2ccc(F)cc2)C=C1Cc1ccccc1,9.2%,25.6%
O=C1O/C(=C\c2ccccc2O)C=C1Cc1ccccc1,inactive,inactive
O=C1O/C(=C\c2c(F)c(F)c(F)c(F)c2F)C=C1Cc1ccccc1,inactive,6.6%
CN(C)c1ccc(/C=C2/C=C(Cc3ccccc3)C(=O)O2)cc1,5.7%,7.1%
O=C1O/C(=C\c2cccc(O)c2)C=C1Cc1ccccc1,inactive,6.9%
O=C1O/C(=C\c2ccc([N+](=O)[O-])cc2)C=C1Cc1ccccc1,49.8%,57.8%
O=C1O/C(=C\c2cccc(F)c2)C=C1Cc1ccccc1,9.5%,28.8%
